# In all, about 2,500 compounds went through this assay and about 460 (18%) were called active.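 How the source made its calls: active means mean activation above a cutoff of low control average plus 3 SD from the earlier screen (cut at about 12% in these data); inactive means the rest.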 These entries were drawn from the full list.
# Assay: compound fluorescence interference without thin filaments, confirmation, artefact control for cardiac RTF calcium sensitizer project, biochemical (AID 504382)
# Settings: IANBD fluorescence interference counterscreen, buffer, EC20 Ca2+; at 7.2 µM; hits give high values; scaled: EC20 calcium 0, EC100 calcium 100
# Summary of the method: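 Medium: MOPS/KCl/MgCl2/EGTA/NTA/DTT buffer, pH 7.2 | Reagent: EC20 calcium, 0.472 mM | Compound dosing: 7.2 µM single dose | Times: 15 min compound exposure at 25 °C | Signal: Fluorescence, 480/540 nm | Measure: Interference relative to controls | Repeats: Triplicate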
row,SMILES,fluorescence artifact activation
1,CC1CC(C)(C)NC(=S)N1CCCC(=O)Nc1ccccc1F (centres undefined),0.07% (inactive)
2,Cc1cc(C)n2nc(C(=O)N3CCCC(Nc4ccc(C(C)C)cc4)C3)cc2n1 (centres undefined),2.67% (inactive)
3,CCCCCOc1ccc(CN2CCOCC2)cc1Cl,25.8% (active)
4,O=C(NC1CCCCC1)c1cc2nc3c(c(C(F)(F)F)n2n1)CCCC3,7.01% (inactive)
5,CCCN(CCC)S(=O)(=O)c1ccc(C(=O)OCCN2C(=O)c3cccc4c(N5CCOCC5)ccc(c34)C2=O)cc1,4.63% (inactive)
6,C=CCNc1nnc(SCC(=O)N2CCC(C(N)=O)CC2)s1,2.23% (inactive)
7,O=C(c1ccc([N+](=O)[O-])cc1[N+](=O)[O-])n1cnc2ccccc21,-0.09% (inactive)
8,N#C/C(=C\N1CCN(Cc2ccc3c(c2)OCO3)CC1)c1nc2ccccc2s1,7.04% (inactive)
9,CCN(CC(=O)N1CCCC1)S(=O)(=O)c1ccc(OC)cc1,87% (active)
10,COCCNC(=O)C(c1ccc(C)o1)N(Cc1ccc(F)cc1)C(=O)Cn1nnc2ccccc21 (centres undefined),0.43% (inactive)
11,CCC(=O)N/C(=N/c1nc(C)cc(C)n1)Nc1ccccc1,0.29% (inactive)
12,N=c1c2c(ncn1Cc1ccco1)Oc1cc(O)ccc1C2c1ccccc1 (centres undefined),20% (active)
13,CCOC(=O)[C@H]1[C@H]2COc3ccccc3[C@@H]2N2C(=O)CN(Cc3ccc(C)cc3)C(=O)[C@@]12C,0.38% (inactive)
14,CCSc1cc(N2CCCC2)nc(-c2ccc(Cl)cc2)n1,0.62% (inactive)
15,CCCCC1OC23CCCCC2C(C#N)(C(=N)O3)C1(C#N)C#N (centres undefined),-0.04% (inactive)
16,Cc1ccc(S(=O)(=O)Nc2ccccc2N(C)S(=O)(=O)c2ccc(C)cc2)cc1,2.27% (inactive)
17,C=CCn1c(=O)c(C(=O)NCCNCC)c(O)c2ccccc21,0.84% (inactive)
18,Cc1oc(-c2cc3c(cc2Cl)OCO3)nc1CN1CCCC(C(=O)N2CCOCC2)C1 (centres undefined),190% (active)
19,CN1C(=O)/C(=C/C=C2\SCCN2C)OC1=S,1.7% (inactive)
20,Cc1ccc(C(C(=O)NC(C)(C)C)N(C(=O)c2csnn2)C2CC2)cc1 (centres undefined),34.2% (active)
21,CCOc1ccc(NC(=O)c2cccc(OC(=S)N3CCOCC3)c2)cc1,0% (inactive)
22,COc1cc(-c2c(-c3ccc4c(c3)OCO4)noc2C)ccc1F,6.28% (inactive)
23,COC(=O)C(C)n1cnc2c(nnn2Cc2ccc(Cl)cc2)c1=O (centres undefined),0.03% (inactive)
24,COC(=O)[C@H](Cc1ccccc1)NC(=O)Nc1ccc(OC)cc1,0.02% (inactive)

row,SMILES,fluorescence artifact activation
1,O=C(/C=C/c1cccc(F)c1)Nc1cc(S(=O)(=O)N2CCOCC2)ccc1N1CCCC1,0.02% (inactive)
2,N#C/C(=C\c1ccc(N2CCOCC2)o1)C(=O)N1CCOCC1,0.05% (inactive)
3,Cc1cccc(NC(=O)CN2C(=O)N/C(=C/c3ccc(C)s3)C2=O)c1,0.09% (inactive)
4,CCN(CC)c1ccc2cc(C(=O)Nc3ccccn3)c(=O)oc2c1,-0.06% (inactive)
5,O=C(O)CCC(=O)Nc1cc(C(F)(F)F)cc(C(F)(F)F)c1,3.32% (inactive)
6,CC1(C(=O)Nc2nnc(SCc3ccccc3)s2)Cc2ccccc2C(=O)O1 (centres undefined),4.5% (inactive)
7,CCOc1ccc(C2OC34CCCCC3C(C#N)(C#N)C2(C#N)C(=N)O4)cc1OC (centres undefined),0.1% (inactive)
8,CCOc1ccc(Cn2nnc(C(=O)NCCc3ccccc3)c2N)cc1,40.2% (active)
9,CN1CC=C2C(C#N)=C(N)C(C#N)(C#N)C(Cc3ccccc3)C2C1 (centres undefined),0.22% (inactive)
10,COC(=O)c1cc2c(C)c(C)c3ccccn3c-2c1C(=O)OC,0.46% (inactive)
11,Nc1ccc2c3c(cccc13)CC2,0.07% (inactive)
12,CNC(=S)N1N=C(c2ccc(Br)cc2)CC1c1ccc(N(C)C)cc1 (centres undefined),5.89% (inactive)
13,Cc1c(C)c2c(OCC(=O)N3CCC(O)CC3)cc3c(c2oc1=O)CCC(C)(C)O3,-0.07% (inactive)
14,CC(=O)Nc1ccc(N2C(=O)c3cccc4c(O)ccc(c34)C2=O)cc1,0.2% (inactive)
15,O=C1c2ccccc2C(Nc2cccnc2)N1Cc1ccccc1Cl (centres undefined),10.4% (inactive)
16,CCNC(=O)/C(C#N)=C/c1c(N2CCN(Cc3ccc4c(c3)OCO4)CC2)nc2c(C)cccn2c1=O,0.06% (inactive)
17,Cc1cc(C)c(C(N)=O)c(Nc2ccc(F)cc2)n1,0.09% (inactive)
18,C#CC[N+](C)(C)CCCCCCCCCC,13.8% (active)
19,CCOC(=O)/C(C#N)=N\Nc1cc(Cl)ccc1OC,0.07% (inactive)
20,COc1ccc2nc3ccccc3[n+]([O-])c2c1,2.24% (inactive)
21,O=C1N/C(=C\c2ccsc2)C(=O)N1Cc1ccc(F)cc1,0.11% (inactive)
22,CC1(C)CC(=O)c2sc(NC(=O)Cc3cccs3)nc2C1,0.43% (inactive)
23,CCc1ccc(C(C)NC(=O)c2ncn[nH]2)cc1 (centres undefined),2.22% (inactive)
24,O=C(NCc1ccco1)C1CC(c2c(Cl)cccc2Cl)=NO1 (centres undefined),-0.09% (inactive)

row,SMILES,fluorescence artifact activation
1,COC(=O)CN(c1cc(OC)ccc1OC)S(=O)(=O)c1ccc(OC)c(OC)c1,0.04% (inactive)
2,OCCN1CCN(CC(O)COc2ccc(C34CC5CC(CC(C5)C3)C4)cc2)CC1 (centres undefined),32.1% (active)
3,Cc1ccc(-c2nc(N)sc2CC(=O)OCC(=O)NCCC(C)C)cc1,2.4% (inactive)
4,Cc1nnc(N2CCOCC2)c2nn(-c3cccc(Cl)c3)c(C)c12,0.16% (inactive)
5,COc1cc(/C=C(\C#N)C(=O)c2c[nH]c3ccccc23)cc(OC)c1O,0.14% (inactive)
6,COC(=O)C1CCN(C(=O)CN2C(=O)c3ccccc3S2(=O)=O)CC1,818% (active)
7,O=C(OCCN1C(=O)c2cccc3c(N4CCOCC4)ccc(c23)C1=O)c1ccc(Cl)cc1,1.59% (inactive)
8,COc1ccc(N(CC(=O)Nc2ccccc2C(=O)NCC(C)C)S(C)(=O)=O)cc1,0.65% (inactive)
9,CNc1ccccc1C(C)(C)c1cc(C)[nH]n1,3.66% (inactive)
10,CCOC(=O)C(C#N)C(c1cccnc1)c1c(C)[nH][nH]c1=O (centres undefined),0.03% (inactive)
11,Cc1cc(=O)oc(C)c1C(=O)Nc1ccc2ncccc2c1,0.24% (inactive)
12,O=C1/C(=C/c2cccnc2)SC(=S)N1N1CCOCC1,0.1% (inactive)
13,Cc1nnc(N/N=C/c2ccc(O)c([N+](=O)[O-])c2)[nH]c1=O,8.03% (inactive)
14,CN(C)c1ccc(/C=C/C(=O)c2ccccc2O)cc1,0% (inactive)
15,CC[n+]1c(/C=C/C=C/N(C(C)=O)c2ccccc2)sc2ccccc21,49.8% (active)
16,CCOc1cc(/C=C(\C#N)c2nc(-c3cccs3)c(NC(C)=O)s2)ccc1O,-0.03% (inactive)
17,CN1CCC(N(CCc2ccccc2)C(=O)CCC(=O)O)CC1,46% (active)
18,Cn1cccc1/C=C1\SC(=S)N(NC(=O)c2ccccc2)C1=O,18.2% (active)
19,CC1(C)C([N+](=O)[O-])C(c2ccc(F)cc2)NC(c2ccc(F)cc2)C1[N+](=O)[O-] (centres undefined),-0.04% (inactive)
20,Nc1cccc2c1C(=O)N(c1ccccc1)C2=O,1.26% (inactive)
21,Cc1cc(C=C2C(=O)c3ccccc3C2=O)c(C)n1-c1ccc(Cl)cc1,-0.07% (inactive)
22,COC(=O)c1ccc(S(=O)(=O)N2CCC(O)CC2)n1C,4.73% (inactive)
23,N#CCCN(C(=O)c1ccco1)c1ccccc1,1610% (active)
24,O=C1S/C(=C/c2ccc(N3CCOCC3)o2)C(=O)N1Cc1ccc(F)cc1,16.8% (active)

row,SMILES,fluorescence artifact activation
1,O=[N+]([O-])c1ccc(N/N=C\c2ccccc2OCc2ccccc2)cc1,5.45% (inactive)
2,COc1ccc(N2CCN(S(=O)(=O)Cc3ccccc3)CC2)cc1,0.08% (inactive)
3,Cc1c(C(=O)NCc2ccc3c(c2)cc(C)n3C)cccc1[N+](=O)[O-],0.13% (inactive)
4,CCN(CC)c1ccc2oc(=O)c(C)nc2c1,124% (active)
5,C=COc1ccc(N2C(=O)c3ccccc3OC2C)cc1 (centres undefined),2.14% (inactive)
6,COc1ccc(/C=C2\Oc3cc(OCC(=O)N4CCC[C@H]4C(=O)O)ccc3C2=O)c(OC)c1,5.17% (inactive)
7,COc1ccc2c3c(cccc13)C(=O)CC2,1.92% (inactive)
8,CC1(C)C2CCC(C2)C1(C)N=C1OC(CCl)CS1 (centres undefined),1.52% (inactive)
9,COC(=O)CSc1nc2c(c(=O)n(C)c(=O)n2C)n1CCCc1ccccc1,52.3% (active)
10,CCN(CC)c1ccc(/C=C(\C#N)C(=O)c2ccc(Br)cc2)cc1,-0.11% (inactive)
11,COC(=O)N/N=C/c1cccnc1,0.05% (inactive)
12,COc1cc(OC)cc(C(=O)NCC(=O)OC2CCOC2=O)c1 (centres undefined),6.1% (inactive)
13,O=C1CCC(=O)N1CC(O)COc1ccccc1 (centres undefined),61.5% (active)
14,COc1ccc(NC(=O)CCN2CC(C)OC(C)C2)c(OC)c1 (centres undefined),0.05% (inactive)
15,CC1(C)CC(=O)C=C(NCc2ccc(Cl)c(Cl)c2)C1,-0.02% (inactive)
16,CCCN1C(=O)/C(=C/c2ccc(N3CCCC3)c(C)c2)NC1=S,0.06% (inactive)
17,CCOC(=O)N1CCC(Nc2nc3ccccc3nc2NS(=O)(=O)c2ccc(Cl)cc2)CC1,-0.02% (inactive)
18,O=C(NN1C(=O)/C(=C/c2ccc(O)cc2)SC1=S)c1cccc(O)c1,0.01% (inactive)
19,COc1ccc(OC)c(NC(=O)NCCc2cccc(Cl)c2)c1,0.03% (inactive)
20,O=C(O)c1cc(NCc2ccc(F)cc2)ccc1N1CCOCC1,18.7% (active)
21,C[C@@H](NC(=O)c1ncn(C)c1C(=O)N[C@H](C)c1ccccc1)c1ccccc1,0% (inactive)
22,Brc1ccc(C2=CC(c3cccs3)n3ncnc3N2)cc1 (centres undefined),0.13% (inactive)
